Data from article PMC9305210 (British Journal of Clinical Pharmacology, 2022).
Where two headings read alike, the source gives them in different places. Marks after values point to notes of the source that are not given here.

How the values were obtained:
[1] = assay type: in vivo, human; conditions: for half-life / AUC: human; for half-life / AUC / CL/F, mean (CV%): plasma; for half-life: oral; for AUC: po, AUCτ, mean (CV%), AUCτ = AUC24
Urine pharmacokinetics = assay type: in vivo, human; conditions: for Ae t, mean (CV%) / f e, mean (CV%): urine
[2] = test system: plasma 24S‐hydroxycholesterol (24HC); assay: Pharmacodynamics: time‐matched percentage change from baseline in plasma 24HC; assay type: in vivo, human
How it was run: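 Healthy adults (18-55 y, BMI 18-30 kg/m2), 6 active:2 placebo, double-blind; oral solution QD or BID after ≥8 h fast. 24HC by LC-MS/MS, validated 2.00-100 ng/mL. Time-matched % change from baseline; AUEC24/E24 for QD, AUEC12/E12 for BID.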

Safety and tolerability = assay type: in vivo, human; conditions: 100 mg QD, n = 6
How it was run: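 Randomized, double-blind, placebo-controlled; cohorts of 8 (6:2) healthy adults given oral solution daily for a planned 14 days after ≥8 h fast, confined on site days −3 to 15 plus 1 follow-up day. Monitoring covered AEs, physical examination, BMI, vital signs, ECG and clinical laboratory tests. Subjects with ≥1 treatment-emergent AE counted across all subjects receiving at least one dose.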

[3] = soticlestat 100 mg QD oral solution, day 1
[4] = soticlestat 100 mg QD oral solution, day 14
[5] = soticlestat 300 mg QD oral solution, day 1
[6] = soticlestat 300 mg QD oral solution, day 14
[7] = soticlestat 400 mg QD oral solution, day 1
[8] = soticlestat 400 mg QD oral solution, day 14
[9] = soticlestat 600 mg QD oral solution, day 1
[10] = day 14, 400 mg dose (range 100‐400 mg QD)

## O=C(c1cccnc1-c1ccncc1)N1CCC(O)(Cc2ccccc2)CC1 [Soticlestat, soticlestat]
[1]; 300 mg QD for 14 days
  increase in AUCτ at steady state (accumulation ratio based on AUC): ~1.42 fold
  increase in C max at steady state (day 14 vs day 1): approximately 1.74 fold
[1]; 400 mg QD
  accumulation ratio based on AUC: 1.20
[1]; 100‐400 mg QD, 14 days
  dose proportionality of steady‐state exposure: slightly greater than dose‐proportional
[1]; day 1, 100‐600 mg
  increase in single‐dose mean AUC∞ over 6‐fold dose range: 9.35 fold
  increase in single‐dose mean C max over 6‐fold dose range: 6.55 fold
[1]; day 1 vs day 14
  time‐dependent effect of PK on repeat dosing: not apparent
[1]; day 14, 100‐400 mg QD
  increase in mean AUCτ over 4‐fold dose range: 6.12 fold
  increase in mean C max over 4‐fold dose range: 6.08 fold
[1]; elimination half‐life, overall, as summarised in abstract
  half-life: ~4 h
[1]; mean half‐life, at 300 mg QD and 400 mg QD
  half-life: ~4 h
[1]; mean terminal elimination half‐life (t ½z), range across groups, day 1 and day 14, all doses
  half-life: 3.49 to 4.83 h
[1]; 100 mg, soticlestat 100 mg QD oral solution, day 1
  AUC: 446 ng·h/mL
[1]; 100 mg, soticlestat 100 mg QD oral solution, day 14
  AUC: 458 ng·h/mL
[1]; 300 mg, soticlestat 300 mg QD oral solution, day 1
  AUC: 2030 ng·h/mL
[1]; 300 mg, soticlestat 300 mg QD oral solution, day 14
  AUC: 2690 ng·h/mL
[1]; 400 mg, soticlestat 400 mg QD oral solution, day 1
  AUC: 2500 ng·h/mL
[1]; 400 mg, soticlestat 400 mg QD oral solution, day 14
  AUC: 2800 ng·h/mL
[1]; 600 mg, soticlestat 600 mg QD oral solution, day 1
  AUC: 4180 ng·h/mL
[1]; once‐daily dosing of 100 or 400 mg for 14 days
  exposure accumulation on day 14 compared with day 1: did not appear to result in exposure accumulation
[1]; [3]
  CL/F, mean (CV%): 248 (40.4) ^c L/h
[1]; [4]
  CL/F, mean (CV%): 234 (29.6) L/h
[1]; soticlestat 300 mg BID oral solution, day 1 after first dose
  CL/F, mean (CV%): 232 (47.3) ^e L/h
[1]; [5]
  CL/F, mean (CV%): 185 (47.6) L/h
[1]; [6]
  CL/F, mean (CV%): 130 (43.9) L/h
[1]; [7]
  CL/F, mean (CV%): 187 (38.8) L/h
[1]; [8]
  CL/F, mean (CV%): 166 (44.4) L/h
[1]; [9]
  CL/F, mean (CV%): 194 (57.5) L/h
[1]; single doses of 100‐600 mg QD
  dose proportionality of systemic exposure: slightly greater than dose‐proportional
Urine pharmacokinetics; all doses
  renal excretion / renal elimination: negligible
Urine pharmacokinetics; Ae τ = Ae 12, soticlestat 300 mg BID oral solution, day 1
  Ae t, mean (CV%): 0.490 (75.9) mg
Urine pharmacokinetics; Ae τ = Ae 24, soticlestat 100 mg QD oral solution, day 1
  Ae t, mean (CV%): 0.0900 (25.6) mg
Urine pharmacokinetics; Ae τ = Ae 24, soticlestat 100 mg QD oral solution, day 14
  Ae t, mean (CV%): 0.0800 (30.0) mg
Urine pharmacokinetics; Ae τ = Ae 24, soticlestat 300 mg QD oral solution, day 1
  Ae t, mean (CV%): 0.660 (84.3) mg
Urine pharmacokinetics; Ae τ = Ae 24, soticlestat 300 mg QD oral solution, day 14
  Ae t, mean (CV%): 0.56 (83.4) mg
Urine pharmacokinetics; Ae τ = Ae 24, soticlestat 400 mg QD oral solution, day 1
  Ae t, mean (CV%): 0.920 (47.7) mg
Urine pharmacokinetics; Ae τ = Ae 24, soticlestat 400 mg QD oral solution, day 14
  Ae t, mean (CV%): 1.01 (31.9) mg
Urine pharmacokinetics; Ae τ = Ae 24, soticlestat 600 mg QD oral solution, day 1
  Ae t, mean (CV%): 1.440 (74.4) mg
Urine pharmacokinetics; [3]
  f e, mean (CV%): 0.0900 (25.6) %
Urine pharmacokinetics; [4]
  f e, mean (CV%): 0.0800 (30.0) %
Urine pharmacokinetics; soticlestat 300 mg BID oral solution, day 1
  f e, mean (CV%): 0.160 (75.9) %
Urine pharmacokinetics; [5]
  f e, mean (CV%): 0.220 (84.3) %
Urine pharmacokinetics; [6]
  f e, mean (CV%): 0.190 (83.4) %
Urine pharmacokinetics; [7]
  f e, mean (CV%): 0.230 (47.7) %
Urine pharmacokinetics; [8]
  f e, mean (CV%): 0.250 (31.9) %
Urine pharmacokinetics; [9]
  f e, mean (CV%): 0.240 (74.4) %
[2]; AUECτ = AUEC12, 300 mg BID, day 1
  24HC AUECτ, mean (CV%), percentage change from baseline (day −1): −6.90 (−75.9) %
[2]; AUECτ = AUEC24, 100 mg QD, day 1
  24HC AUECτ, mean (CV%), percentage change from baseline (day −1): −8.15 (−45.4) %
[2]; AUECτ = AUEC24, 100 mg QD, day 14
  24HC AUECτ, mean (CV%), percentage change from baseline (day −1): −46.8 (−9.2) %
[2]; AUECτ = AUEC24, 300 mg QD, day 1
  24HC AUECτ, mean (CV%), percentage change from baseline (day −1): −12.7 (−36.5) %
[2]; AUECτ = AUEC24, 300 mg QD, day 14
  24HC AUECτ, mean (CV%), percentage change from baseline (day −1): −61.9 (−17.0) %
[2]; AUECτ = AUEC24, 400 mg QD, day 1
  24HC AUECτ, mean (CV%), percentage change from baseline (day −1): −11.7 (−34.5) %
[2]; AUECτ = AUEC24, 400 mg QD, day 14
  24HC AUECτ, mean (CV%), percentage change from baseline (day −1): −62.7 (−7.3) %
[2]; AUECτ = AUEC24, 600 mg QD, day 1
  24HC AUECτ, mean (CV%), percentage change from baseline (day −1): −14.0 (−27.9) %
[2]; E t = E 12, 300 mg BID, day 1
  24HC E t, mean (CV%), percentage change from baseline (day −1): −10.5 (−63.8) %
[2]; E t = E 24, 100 mg QD, day 1
  24HC E t, mean (CV%), percentage change from baseline (day −1): −20.9 (−49.0) %
[2]; E t = E 24, 100 mg QD, day 14
  24HC E t, mean (CV%), percentage change from baseline (day −1): −49.1 (−11.9) %
[2]; E t = E 24, 300 mg QD, day 1
  24HC E t, mean (CV%), percentage change from baseline (day −1): −22.4 (−19.5) %
[2]; E t = E 24, 300 mg QD, day 14
  24HC E t, mean (CV%), percentage change from baseline (day −1): −63.8 (−19.3) %
[2]; E t = E 24, 400 mg QD, day 1
  24HC E t, mean (CV%), percentage change from baseline (day −1): −28.4 (−28.1) %
[2]; E t = E 24, 400 mg QD, day 14
  24HC E t, mean (CV%), percentage change from baseline (day −1): −65.6 (−6.0) %
[2]; E t = E 24, 600 mg QD, day 1
  24HC E t, mean (CV%), percentage change from baseline (day −1): −30.6 (−41.0) %
[2]; [10]
  maximum decrease from baseline in 24HC AUEC24: 62.66%
  maximum decrease from baseline in 24HC E24: 65.59%
Safety and tolerability
  Number of subjects (%) with SAEs: 0
  Number of subjects (%) with TEAEs: 0
  Number of subjects (%) with TEAEs: Leading to discontinuation: 0
  Number of subjects (%) with TEAEs: Mild: 0
